Test results: ChEMBL document CHEMBL1955718, “Discovery of new orally effective analgesic and anti-inflammatory hybrid furoxanyl N-acylhydrazone derivatives” (Bioorg Med Chem, 2012)

What was measured:
[1] = target: T1, Prostaglandin G/H synthase 1 (Ovis aries) (UniProt P05979); experiment: Inhibition of ovine COX-1 at 10 uM
T1 sequence (whole entry): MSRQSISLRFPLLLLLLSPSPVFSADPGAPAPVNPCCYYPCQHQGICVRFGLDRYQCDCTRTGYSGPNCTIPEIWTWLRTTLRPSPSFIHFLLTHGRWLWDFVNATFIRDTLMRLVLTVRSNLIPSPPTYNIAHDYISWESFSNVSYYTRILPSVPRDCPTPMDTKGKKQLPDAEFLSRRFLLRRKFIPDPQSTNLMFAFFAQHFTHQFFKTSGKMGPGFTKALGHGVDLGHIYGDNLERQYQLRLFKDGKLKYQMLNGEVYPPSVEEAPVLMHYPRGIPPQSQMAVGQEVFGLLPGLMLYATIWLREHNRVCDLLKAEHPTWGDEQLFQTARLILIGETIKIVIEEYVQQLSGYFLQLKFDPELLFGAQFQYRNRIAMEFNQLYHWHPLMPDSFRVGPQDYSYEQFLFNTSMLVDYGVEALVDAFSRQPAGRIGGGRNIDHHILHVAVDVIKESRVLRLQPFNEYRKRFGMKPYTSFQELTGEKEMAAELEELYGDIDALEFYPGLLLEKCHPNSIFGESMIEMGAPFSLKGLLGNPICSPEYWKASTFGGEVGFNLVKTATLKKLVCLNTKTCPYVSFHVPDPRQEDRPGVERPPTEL
Summary of the method: (§1)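 Isolated ovine COX-1 and human recombinant COX-2 tested by ELISA-based inhibitor screening kit with compound at 10 and 50 µM. Positive control indomethacin at 0.1 µM (COX-1) or 6 µM (COX-2). Mean of duplicates; Student t-test.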

HT-29 [2] = experiment: Inhibition of NF-kappaB activation expressed in human HT-29 cells assessed as inhibition of TNFalpha-stimulated IL8 release at 100 uM after 24 hrs by flow cytometric analysis relative to control; type: cell-based
Summary of the method: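 Reporter HT-29-NF-κB-hrGFP cells pretreated 2 h with compound (DMSO <0.5%) at the highest concentration with 100% survival, then stimulated with TNF-α (3 ng/mL final) for 18–24 h at 37 °C. IL-8 in clarified supernatant measured by flow cytometric bead assay (500 events). Expressed as % of TNF-α/DMSO control ± SD; thalidomide as reference.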

Mus musculus = experiment: Analgesic activity in albino mouse assessed as inhibition of acetic acid-induced abdominal constriction at 100 umol/kg, po administered 1 hr before acetic acid challenge measured after 30 mins relative to control; type: functional; details: Abdomen
Summary of the method: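 Albino mice of both sexes (18–23 g) were dosed orally as a suspension in 5% arabic gum in saline, with vehicle controls. After 1 h they received 0.6% acetic acid ip (0.1 mL/10 g). Constrictions were counted for 20 min starting 10 min after injection. Data are % inhibition vs vehicle, mean ± SEM, Student t-test.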

[3] = target: T1, Prostaglandin G/H synthase 1 (Ovis aries); experiment: Inhibition of ovine COX-1 at 50 uM; summary of the method: as §1
[4] = Cytotoxicity against human HT-29 cells expressing NF-kappaB-hrGFP assessed as highest non-cytotoxic dose for 100% cell survival after 24 hrs by MTT assay; type: cell-based; details: read-out: Activity
Summary of the method: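 HT-29 cells stably carrying pNF-κB-hrGFP, seeded at 0.5 × 10^6/mL in DMEM with 10% FBS, grown 24 h at 37 °C, 5% CO2. Compounds added in DMSO (<0.5% v/v final) at 12.5–400 µM for 24 h. Viability by MTT reduction (2 h), formazan dissolved in DMSO/glycine buffer, read at 560 nm.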

HT-29 [5] = experiment: Pro-inflammatory activity in NFkappaB-GFP transfected human HT-29 cells at 25 to 400 uM after 24 hrs by propidium iodide staining-based flow cytometric analysis; type: ADME, cell-based; details: ht-29, 24 h
Summary of the method: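 Reporter HT-29-NF-κB-hrGFP cells given compound alone, without TNF-α, for 18–24 h at 37 °C after the same 2 h pre-incubation. GFP-positive live (propidium iodide-excluding) cells counted by flow cytometry; IL-8 in supernatant measured by bead-based flow cytometry.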

[6] = Cytotoxicity against mouse […] cells after 48 hrs by MTT assay; type: cell-based
Summary of the method: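 J774 macrophages in DMEM (4 mM L-glutamine, 10% heat-inactivated FBS) were seeded at 1 × 10^5 cells/well and grown for 48 h at 37 °C, 5% CO2. They were then exposed to compounds at 25–400 µM for 48 h. MTT (0.1 mg/mL final) was added for 3 h, formazan was dissolved in DMSO/glycine buffer pH 10.5, and absorbance was read at 560 nm to give an IC50.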

[7] = target: T2, Prostaglandin G/H synthase 2 (Homo sapiens) (UniProt P35354); experiment: Inhibition of human recombinant COX-2 at 10 uM; summary of the method: as §1
T2 sequence (whole entry): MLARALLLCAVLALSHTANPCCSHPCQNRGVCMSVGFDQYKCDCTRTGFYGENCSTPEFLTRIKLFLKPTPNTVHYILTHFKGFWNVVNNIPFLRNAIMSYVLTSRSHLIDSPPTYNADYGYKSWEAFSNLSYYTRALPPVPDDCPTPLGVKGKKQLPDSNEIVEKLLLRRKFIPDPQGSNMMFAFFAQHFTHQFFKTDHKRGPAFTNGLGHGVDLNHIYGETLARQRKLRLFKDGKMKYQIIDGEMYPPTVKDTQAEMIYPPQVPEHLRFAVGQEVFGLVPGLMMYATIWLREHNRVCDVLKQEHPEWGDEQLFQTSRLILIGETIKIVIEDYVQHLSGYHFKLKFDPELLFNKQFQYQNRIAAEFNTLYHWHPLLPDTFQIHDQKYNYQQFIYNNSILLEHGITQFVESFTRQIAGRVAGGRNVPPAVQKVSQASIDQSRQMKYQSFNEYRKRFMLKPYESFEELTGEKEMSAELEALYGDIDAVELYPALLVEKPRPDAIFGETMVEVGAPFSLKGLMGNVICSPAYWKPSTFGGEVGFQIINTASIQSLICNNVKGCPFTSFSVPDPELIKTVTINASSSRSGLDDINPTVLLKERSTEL

Glycine max = experiment: Inhibition of soybean lipoxygenase using arachidonic acid as substrate at 50 uM
Summary of the method: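 Soybean 15-lipoxygenase kit assay, arachidonic acid substrate, H2O2 as lipoxygenating agent in 0.1 M Tris-HCl pH 7.4. Single-point screen at 50 µM. IC50 found by varying concentration over 10–100 µM. Quercetin at 4 µM as positive control; duplicate means; Student t-test.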

[8] = target: T2, Prostaglandin G/H synthase 2 (Homo sapiens); experiment: Inhibition of human recombinant COX-2 at 50 uM; summary of the method: as §1
Rattus norvegicus = experiment: Antiinflammatory activity in albino rat assessed as inhibition of carrageenan-induced paw edema at 100 umol/kg, po administered 1 hr before carrageenan challenge measured after 3 hrs by plethysmometric analysis relative to control; type: functional
Summary of the method: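 Albino rats of both sexes (150–200 g) were dosed orally as a suspension in 1% Tween 80 in saline, with vehicle controls. After 1 h, 0.1 mL 1% carrageenan or saline was injected subplantar. Paw volume was read by glass plethysmometer at 3 h. Edema = carrageenan-paw minus saline-paw volume; % inhibition vs vehicle; Student t-test.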

## O=C(N/N=C/c1c(-c2ccccc2)no[n+]1[O-])c1ccc2c(c1)OCO2
[1]
  inhibition: 27%
HT-29 [2]
  inhibition: 4%
Mus musculus
  inhibition in vivo at 100 µmol/kg: 42%
[3]
  inhibition: 28.5%
[4]
  MNTC at 24 h: 100 µM
HT-29 [5]
  Activity: Non-toxic
[6]
  IC50: 191 µM
[7]
  inhibition: 13.1%
Glycine max
  inhibition: 0%
[8]
  inhibition: 11.9%
Rattus norvegicus
  inhibition in vivo at 100 µmol/kg: 0%

## Cc1[nH]cnc1C(=O)N/N=C/c1ccc2no[n+]([O-])c2c1
[1]
  inhibition: 25.9%
Mus musculus
  inhibition in vivo at 100 µmol/kg: 46%
[3]
  inhibition: 22.3%
[4]
  MNTC at 24 h: 50 µM
HT-29 [5]
  Activity: Non-toxic
[6]
  IC50: 38 µM
[7]
  inhibition: 19.6%
Glycine max
  inhibition: 0%
[8]
  inhibition: 6.4%
Rattus norvegicus
  inhibition in vivo at 100 µmol/kg: 31%

## Cc1c(C(=O)N/N=C/c2ccc(N(C)C)cc2)no[n+]1[O-]
[1]
  inhibition: 22.5%
HT-29 [2]
  inhibition: 98%
[3]
  inhibition: 25.3%
[4]
  MNTC at 24 h: 100 µM
HT-29 [5]
  Activity: Non-toxic
[6]
  IC50: 129 µM
[7]
  inhibition: 17.8%
Glycine max
  inhibition: 0%
[8]
  inhibition: 22%
Rattus norvegicus
  inhibition in vivo at 100 µmol/kg: 19%
